Source: PubChem
Lmaj promast: reduces viability of Leishmania major promastigotes; resazurin fluorescence viability; inhibition, % at 10 µM; hit rate 9% among 200,000; in the data active = inhibition above about 50%;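 note: promastigotes grown with compound for 44 hours at 28 °C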
Mdm2 ligase inh: blocks human Mdm2 ubiquitin ligase activity | cell-based MDM2 ubiquitination luciferase reporter, 2 h; 0 = plate control, 100 = twice control, blank-subtracted | signal enhancement, % at 5 µM | AID 1230 | hit rate 0.11% among 210,000;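 active = signal enhancement of 30% or more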;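 note: luminescence tracks abundance of the self-degrading MDM2-luciferase fusion protein; higher signal means inhibition of MDM2 E3 ligase activity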
Target sequence (Q00987 whole entry, looked up, the tested form may be a part): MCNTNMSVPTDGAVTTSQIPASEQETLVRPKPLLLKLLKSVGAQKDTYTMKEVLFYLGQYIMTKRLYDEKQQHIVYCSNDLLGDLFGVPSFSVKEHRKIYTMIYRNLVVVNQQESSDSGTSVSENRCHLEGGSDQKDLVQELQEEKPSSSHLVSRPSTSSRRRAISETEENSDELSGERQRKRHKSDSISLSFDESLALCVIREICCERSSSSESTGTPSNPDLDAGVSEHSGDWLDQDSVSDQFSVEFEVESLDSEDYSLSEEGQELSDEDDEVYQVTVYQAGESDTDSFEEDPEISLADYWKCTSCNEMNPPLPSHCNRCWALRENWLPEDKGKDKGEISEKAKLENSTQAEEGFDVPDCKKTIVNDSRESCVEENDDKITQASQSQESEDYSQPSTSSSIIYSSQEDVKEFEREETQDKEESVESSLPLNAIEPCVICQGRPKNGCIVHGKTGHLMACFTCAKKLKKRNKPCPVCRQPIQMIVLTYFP
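Assay system: mammalian cells stably expressing self-ubiquitinating, self-degrading MDM2 E3–luciferase fusion. Quantity: 2000 cells in each well. Medium: DMEM culture medium. Compound dosing: single-point 5 µM. Timing: cell settling 4 h, compound treatment 2 h, both 37 °C. Technique: luciferase luminescence. Read-out basis: percent signal gain over controls, blank-subtracted. Benchmarks: plate controls and plate blanks.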
S1P3 antagonist: S1P3 (human) receptor antagonism; AID 485; Q99500; inhibition, % at 4.98 µM; hit rate 0.27% among 170,000; CHO S1P3 NFAT-BLA reporter, FRET fluorescence, antagonist mode;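 active = inhibition above the plate cutoff, the mean inhibition of test wells on that plate plus 3 SD, cut at about 28% in these data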;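 note: cells challenged with S1P at its EC80 of 0.8 µM; blue over green emission ratio from cleaved BLA substrate after 4 h stimulation; 0% = S1P-stimulated wells and 100% = unstimulated DMSO-only wells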
S1P4 agonist: human S1P4 receptor agonism. O95977. S1P4-expressing cell line, agonist reporter assay. activation, % at 4.98 µM. hit rate 0.35% among 220,000; in the data active = activation above about 11%;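 note: 0% = DMSO vehicle and 100% = reference agonist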
S1P4 antagonist: blocks the human S1P4 receptor | O95977 | S1P4-expressing cells, antagonist mode, reporter read-out | inhibition, % at 4.98 µM | hit rate 0.26% among 220,000; in the data active = inhibition above about 29%;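 note: 0% = wells stimulated with agonist and 100% = vehicle wells without agonist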
The depositor's hits bear a star; nt = no result shown. Only a selection was taken, and hits are over-represented in it overall.

SMILES	Lmaj promast	Mdm2 ligase inh	S1P3 antagonist	S1P4 agonist	S1P4 antagonist
NC1=NC(c2ccccc2)N=C(Nc2ccccc2)N1 (stereo not given)	nt	-7	3	-1	-2
COc1ccc(-c2nc(C)c(C(C)=O)n2O)cc1	3	30*	nt	0	-12
CSc1ccc(CN2CCCC(CO)(Cc3ccccc3)C2)cc1 (stereo not given)	64*	-17	11	1	-15
COc1ccc2c(C)nc(Nc3nc(C)cc(=O)[nH]3)nc2c1	100*	nt	16	1	-22
CCOc1cc(NS(=O)(=O)c2ccc(NC(C)=O)cc2)c(OCC)cc1NC(=O)c1cccs1	14	0	6	1	-1
NC(N)=N/N=C/c1ccc(OCc2ccccc2Cl)cc1	101*	-20	nt	-1	-6
O=C(C[n+]1cccc(NC(=O)c2ccccc2)c1)c1ccc(NC(=O)c2ccccc2)cc1	71*	-15	nt	2	-2
Cc1ccccc1NC(=O)C1CCN(S(=O)(=O)c2cccs2)CC1	-7	2	-4	1	-4
O=C(c1nc2ccccn2c1CNCCn1ccc2ccccc21)N1CCOCC1	nt	-3	-1	0	-10
C/C(CC(=O)Nc1ccc(Cl)cc1Cl)=N\NC(=O)c1cnccn1	nt	-9	-3	2	-1
Cc1ccc(C(=O)Nc2cccc(N(C)S(C)(=O)=O)c2)cc1S(=O)(=O)Nc1ccccc1	75*	-2	nt	0	-22
COc1ccc(/C=C2\C(=O)NCC(=O)N2Cc2ccccc2)cc1	-3	-13	nt	-3	-11
CC1CCC/C(=N\NC(=O)Nc2ccccc2)C1 (stereo not given)	-2	-7	-9	1	9
Cc1onc(-c2ccccc2)c1-c1n[nH]c(=S)n1-c1ccccc1	-3	nt	nt	-4	-17
Cc1ccc(S(=O)OCC(=O)Nc2cc(Cl)ccc2N2CCOCC2)cc1 (stereo not given)	99*	-7	-21	1	-4
Cc1nc(SCC(=O)N2c3ccccc3Sc3ccccc32)n[nH]1	5	-31	nt	1	6
CCc1ccc(C(=O)NNc2ccc(F)cc2F)cc1	nt	6	12	-1	-6
O=C(C1CC(=O)N(C2CCCC2)C1)N1CCC(Cc2ccccc2)CC1 (stereo not given)	70*	-10	-1	1	-30
CC[n+]1c(/C=C/Nc2ccccc2)oc2ccc(OC)cc21	18	-13	-8	1	20
CC1(c2ccccn2)Nc2ccccc2-c2nc3ccccc3n21 (stereo not given)	53*	6	23	0	-34
CC1=C(C)/C(=N/OC(=O)c2cccc([N+](=O)[O-])c2)C=CC1=O	100*	nt	nt	1	17
CCOc1ccc2[nH]c(=O)c(CN(Cc3nnnn3Cc3ccco3)C3CCCCC3)cc2c1	39	-10	-6	1	-8
COc1ccc(C2=NN3C(=O)c4c(ccc(OC)c4OC)C3C2)cc1 (stereo not given)	60*	-30	nt	0	-10
CCN(CC)S(=O)(=O)c1ccc(Cl)c(C(=O)Nc2cc(C)nn2-c2ccccc2)c1	65*	-20	3	-1	-13
CC(CCc1ccco1)NC(=O)CSc1cc(=O)n(C)c2ccccc12 (stereo not given)	-5	-21	7	3	-17
SMILES	Lmaj promast	Mdm2 ligase inh	S1P3 antagonist	S1P4 agonist	S1P4 antagonist
CCn1c(=O)n(CC)c2cc(S(=O)(=O)Nc3cc(C)cc(C)c3C#N)ccc21	13	-8	nt	-1	10
CCOc1cc(CNc2ccc(Br)cc2)cc(Br)c1OCC(=O)NC(C)(C)C	5	-6	nt	2	-11
Cc1c(NC(=O)C(C)OC(=O)c2c3c(nc4ccccc24)CCC3)c(=O)n(-c2ccccc2)n1C (stereo not given)	-4	-16	-14	0	6
O=C(c1cccc(F)c1)N1CCC(N2CCOCC2)CC1	62*	-19	nt	-1	1
CC(C)Nc1nc(NC(C)C)nc(SCCOC(=O)Nc2ccc(Cl)cc2Cl)n1	3	-4	1	2	-10
CCC1=NNc2cccc3c(OC)ccc1c23	100*	0	nt	-1	-13
Cc1cc(C)cc(NC(=O)CSCc2nc3c(nnn3Cc3ccc(F)cc3)c(=O)[nH]2)c1	-4	nt	nt	0	-10
COc1cccc(-n2nnnc2SCC(=O)NC2CCCC2)c1	34	-14	nt	1	9
Cn1cccc1C(=O)NC(=O)COC(=O)CNC(=O)c1ccc(Cl)cc1Cl	-6	-13	-5	2	-6
COC(=O)c1c(-c2ccccc2)c[nH]c1C	nt	-4	-4	1	7
Nc1ccccc1C(=O)N1CCCC1	-6	-2	-8	1	-8
Cc1ccc(CNC(=O)CN(c2cccc([N+](=O)[O-])c2)S(=O)(=O)c2ccccc2)cc1	97*	-2	-4	-1	2
Cc1nn(C)cc1CN(C)C(=O)c1cc(-c2ccccc2)nc2ccc(Br)cc12	2	-19	-4	-1	12
O=C1CC(NNc2ccccc2)C(=O)N1c1ccc(N2CCCCC2)cc1 (stereo not given)	-3	-16	-3	-1	-8
CC(=O)N(Cc1ccc(F)cc1)C1=C(NCc2ccccc2)C(=O)c2ccccc2C1=O	100*	-7	nt	1	-5
Cc1noc(C)c1S(=O)(=O)N1CCC(C(=O)NC2CCN(Cc3ccccc3)CC2)CC1	89*	-20	nt	4	-24
CCCSc1nnc(CSc2nc(C)cc(C)n2)n1C	-3	-3	10	1	-3
CCOCCCNC(=O)/C(C#N)=C/c1cc(OC)c(O)c([N+](=O)[O-])c1	0	3	0	0	-20
Fc1cccc(-c2cc3nc4c(c(N5CCOCC5)n3n2)CCCC4)c1	7	-32	43	0	-20
CCSc1nnc([C@H](Cc2ccccc2)NC(=O)OC(C)(C)C)o1	20	-12	nt	3	-12
CCc1cccc(C)c1N1C(=O)CC(C)(C)CC1=O	nt	-10	-6	0	-17
O=C(CCl)Nc1cccc(S(=O)(=O)N2CCCCCC2)c1	85*	-5	-10	0	-7
CC1CCC2(CC1)NC(=O)N(CC(=O)Nc1ccc3c(c1)OCCO3)C2=O (stereo not given)	-2	-5	-5	-1	9
O=C(CCc1ccccc1)NC(c1cccs1)c1cc(Cl)c2cccnc2c1O (stereo not given)	99*	-13	-15	0	2
CCCC(C)C(=O)Nc1ccc(F)c(Cl)c1 (stereo not given)	23	-89	12	-3	3
SMILES	Lmaj promast	Mdm2 ligase inh	S1P3 antagonist	S1P4 agonist	S1P4 antagonist
COc1ccc(C2CC(c3ccccc3OC(C)=O)=NN2C(C)=O)cc1 (stereo not given)	nt	4	11	2	-2
CN(C(=O)c1ccc2nccnc2c1)C1CCCCC1	nt	4	-5	-1	5
CCNC(=S)NNC(=O)c1ccccn1	0	-16	0	0	11
COc1cccc(/C=N/NC(=O)c2[nH]c(C)c(C(=O)N/N=C/c3cccc(OC)c3)c2C)c1	8	36*	5	1	-7
COc1ccccc1C1c2c(C)nn(-c3ccccc3)c2NC(=O)C1NC(=O)c1ccccc1 (stereo not given)	75*	7	2	-1	-20
CC(c1ccon1)N(C)Cc1cn(C)nc1-c1cccc(Cl)c1 (stereo not given)	2	-4	13	0	1
CCOC(=O)c1ccc(NC(=O)CSc2nnc(NC(=O)c3ccc(S(=O)(=O)N4CCOCC4)cc3)s2)cc1	91*	-3	-8	2	-25
